Source: ChEMBL document CHEMBL1157729, “Structure-activity relationship and mechanism of action studies of manzamine analogues for the control of neuroinflammation and cerebral infections” (J Med Chem, 2010)
Converted amounts (≈) assume the structure as drawn.

How the values were obtained:
HeLa [1] = experiment: Cell cycle arrest in human HeLa cells assessed as increase in G0/G1 phase accumulation at 10 uM after 24 hrs by FACS analysis; assay type: functional
Plasmodium berghei [2] = experiment: Antiplasmodial activity against Plasmodium berghei NK65 infected in Swiss Webster mice (Mus musculus) assessed as average parasitaemia at 200 mg/kg, perorally administered 1 day after infection measured after 7 days post infection; assay type: functional; details: route oral
Plasmodium berghei [3] = experiment: Antiplasmodial activity against Plasmodium berghei NK65 infected in Swiss Webster mice (Mus musculus) at 10 mg/kg, po; assay type: functional
Plasmodium berghei [4] = experiment: Antiplasmodial activity against Plasmodium berghei NK65 infected in Swiss Webster mice (Mus musculus) assessed as average parasitaemia at 50 mg/kg, perorally administered 1 day after infection measured after 7 days post infection; assay type: functional; details: route oral
Method in brief: (§1)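 Male Swiss Webster mice (18-20 g, ≥5/group) inoculated i.p. with 2×10^7 P. berghei NK-65 parasitized RBC, given a single oral dose (100 μl, SSV or dilute HCl vehicle); parasitemia by Giemsa-stained tail blood smears days 5–28; activity as % decrease versus untreated controls on day 5.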

Plasmodium berghei [5] = experiment: Antiplasmodial activity against Plasmodium berghei NK65 infected in Swiss Webster mice (Mus musculus) assessed as average parasitaemia at 5 mg/kg, perorally administered 1 day after infection for 3 days measured after 7 days post infection; assay type: functional; details: route oral
Plasmodium berghei [6] = experiment: Antiplasmodial activity against Plasmodium berghei NK65 infected in Swiss Webster mice (Mus musculus) assessed as average parasitaemia at 3.3 mg/kg, perorally administered 1 day after infection for 3 days measured after 7 days post infection; assay type: functional; details: route oral
Method in brief: (§2)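 Male Swiss Webster mice (18-20 g, ≥5/group) inoculated i.p. with 2×10^7 P. berghei NK-65 parasitized RBC; oral dosing (100 μl, SSV or dilute HCl vehicle) once daily for 3 days from day 1; Giemsa-stained tail blood smears days 5–28; inhibition is % decrease versus untreated controls on day 5.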

Plasmodium berghei [7] = experiment: Antiplasmodial activity against Plasmodium berghei NK65 infected in Swiss Webster mice (Mus musculus) assessed as average parasitaemia at 10 mg/kg, perorally administered 1 day after infection for 3 days measured after 7 days post infection; assay type: functional; details: route oral
Plasmodium berghei [8] = experiment: Antiplasmodial activity against Plasmodium berghei NK65 infected in Swiss Webster mice (Mus musculus) assessed as survivability at 3.3 mg/kg, perorally administered 1 day after infection for 3 days measured after 28 days post infection; assay type: functional; details: route oral
Method in brief: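 Male Swiss Webster mice (18-20 g), at least 5 per group, inoculated i.p. with 2×10^7 P. berghei NK-65-parasitized red cells from a donor mouse. Oral dosing (100 μl, in SSV or 0.01 M HCl dilutions) from day one post-infection on a 3-day schedule (modified Peters test). Giemsa-stained tail-blood smears read from day 5 to day 28. Cure means no parasitemia through day 28.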

Vero = experiment: Cytotoxicity against african green monkey Vero cells after 48 hrs by neutral red assay; assay type: cell-based; details: chlorocebus sabaeus
Method in brief: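 Vero cells seeded at 25,000/well and grown 24 h, then exposed to serially diluted samples for 48 h. Viable cells measured by neutral red assay, with doxorubicin as positive control. IC50 taken from dose-response curves.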

HeLa [9] = experiment: Cell cycle arrest in human HeLa cells assessed as increase in S phase accumulation at 3 uM after 24 hrs by FACS analysis; assay type: functional
HeLa [10] = experiment: Cell cycle arrest in human HeLa cells assessed as increase in G0/G1 phase accumulation at 3 uM after 24 hrs by FACS analysis; assay type: functional
Plasmodium berghei [11] = experiment: Antiplasmodial activity against Plasmodium berghei NK65 infected in Swiss Webster mice (Mus musculus) assessed as average parasitaemia at 200 mg/kg, perorally administered 1 day after infection measured after 5 days post infection; assay type: functional; details: Plasmodium berghei, NK65, route oral
Method in brief: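 Male Swiss Webster mice (18-20 g), at least 5 per group, were inoculated ip with 2×10^7 P. berghei NK-65-parasitized red cells from a donor mouse and given a single oral dose (100 μl). Stock was made in SSV or 0.1 M HCl and diluted in SSV or 0.01 M HCl. Parasitemia was read from Giemsa-stained tail blood smears from day 5 to day 28. Cure meant no parasitemia through day 28.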

Plasmodium berghei [12] = experiment: Antiplasmodial activity against Plasmodium berghei NK65 infected in Swiss Webster mice (Mus musculus) assessed as average parasitaemia at 3.3 mg/kg, perorally administered 1 day after infection for 3 days measured after 21 days post infection; assay type: functional; details: route oral; method in brief: as §2
Plasmodium berghei [13] = experiment: Antiplasmodial activity against Plasmodium berghei NK65 infected in Swiss Webster mice (Mus musculus) assessed as average parasitaemia at 1.1 mg/kg, perorally administered 1 day after infection for 3 days measured after 14 days post infection; assay type: functional; details: route oral
Cryptococcus neoformans = experiment: Antifungal activity against Cryptococcus neoformans ATCC 90113; assay type: functional, organism-based
Method in brief: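 Broth microdilution per modified CLSI method; samples serially diluted in 20% DMSO/saline, tested in duplicate; inocula set by OD630 of suspensions in incubation broth; growth read at 630 nm before and after incubation; amphotericin B drug control.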

Plasmodium berghei [14] = experiment: Antiplasmodial activity against Plasmodium berghei NK65 infected in Swiss Webster mice (Mus musculus) assessed as average parasitaemia at 50 mg/kg, perorally administered 1 day after infection measured after 10 days post infection; assay type: functional; details: route oral
Plasmodium berghei [15] = experiment: Antiplasmodial activity against Plasmodium berghei NK65 infected in Swiss Webster mice (Mus musculus) assessed as parasitaemia cure at 50 mg/kg, perorally administered 1 day after infection measured after 28 days post infection; assay type: functional; details: route oral
Method in brief: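 P. berghei NK-65 infection in male Swiss Webster mice (18-20 g; 2×10^7 parasitized erythrocytes i.p.; ≥5 per group). A single oral dose of 100 μl, diluted in SSV or 0.01 M HCl, then observation for toxicity signs and body weight. Parasitemia read from Giemsa-stained tail smears from day 5 through day 28. Mice free of parasitemia through day 28 counted as cured.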

Plasmodium berghei [16] = experiment: Antiplasmodial activity against Plasmodium berghei NK65 infected in Swiss Webster mice (Mus musculus) assessed as survivability at 10 mg/kg, perorally administered 1 day after infection for 3 days measured after 28 days post infection; assay type: functional; details: route oral
Plasmodium berghei [17] = experiment: Antiplasmodial activity against Plasmodium berghei NK65 infected in Swiss Webster mice (Mus musculus) assessed as inhibition of parasitaemia at 3.3 mg/kg, perorally administered 1 day after infection for 3 days measured after 5 days post infection; assay type: functional; details: route oral; method in brief: as §2
[18] = system: Mycobacterium tuberculosis; experiment: Antimycobacterial activity against Mycobacterium tuberculosis; assay type: functional
Mus musculus = experiment: Toxicity in Plasmodium berghei NK65 infected Swiss Webster mice (Mus musculus) at 10 mg/kg, intraperitoneally for 3 days administered 1 day after infection measured after 5 days post infection; assay type: organism-based; design: dose 10 mg/kg, route intraperitoneal; details: in vivo, ip, 120 h
Plasmodium berghei [19] = experiment: Antiplasmodial activity against Plasmodium berghei NK65 infected in Swiss Webster mice (Mus musculus) assessed as average parasitaemia at 200 mg/kg, perorally administered 1 day after infection measured after 28 days post infection; assay type: functional; details: Plasmodium berghei, NK65, route oral; method in brief: as §1

## O[C@]12C=C(c3nccc4c3[nH]c3ccccc34)[C@@H]3CCN(CCCC/C=C\CC1)C[C@@]31C[C@@H]3/C=C\CCCCN3[C@H]12 [MANZAMINE A]
HeLa [1]
  Activity: 59.1%
Plasmodium berghei [2]
  inhibition in vivo at 200 mg/kg: 0%
Plasmodium berghei [3]
  inhibition in vivo at 10 mg/kg: > 30%
Plasmodium berghei [4]
  inhibition in vivo at 50 mg/kg: 0%
Plasmodium berghei [5]
  inhibition in vivo at 5 mg/kg: 4.5%
Plasmodium berghei [6]
  inhibition in vivo at 3.3 mg/kg: 2.8%
Plasmodium berghei [7]
  inhibition in vivo at 10 mg/kg: 0.2%
Plasmodium berghei [8]
  inhibition in vivo at 3.3 mg/kg: 100%
Vero
  IC50: 0.2 µg/mL (≈ 0.364 µM)
HeLa [9]
  Activity: 56.2%
HeLa [10]
  Activity: 56.2%
Plasmodium berghei [11]
  inhibition in vivo at 200 mg/kg: 0%
Plasmodium berghei [12]
  inhibition in vivo at 3.3 mg/kg: 21.6%
Plasmodium berghei [13]
  inhibition in vivo at 1.1 mg/kg: 21.7%
Cryptococcus neoformans
  IC50: 1 µg/mL (≈ 1.82 µM)
Plasmodium berghei [14]
  inhibition in vivo at 50 mg/kg: 0%
Plasmodium berghei [15]
  inhibition in vivo at 50 mg/kg: 60%
Plasmodium berghei [16]
  inhibition in vivo at 10 mg/kg: 100%
Plasmodium berghei [17]
  inhibition in vivo at 3.3 mg/kg: 88%
[18]
  MIC: 1.56 µg/mL (≈ 2.84 µM)
Mus musculus
  Activity: Toxic
Plasmodium berghei [19]
  inhibition in vivo at 200 mg/kg: 0%
